Common to all, as to assay type: functional
Test [1] concerns Mycobacteroides abscessus. The experiment in a line: Antibacterial activity against Mycobacterium abscessus CIP_PIPD1 harboring MAB_4508 g925c/A309P mutant after 3 to 5 days by two fold serial dilution method. Summed up: (§1)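 Broth microdilution in cation-adjusted Mueller−Hinton broth per CLSI; inoculum 5 × 10^6 CFU/mL of exponential-phase bacteria; two-fold serial dilutions, solvent-only wells as control; 30 °C for 3−5 days; MIC read visually and confirmed by absorbance at 560 nm; triplicate on three independent occasions.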

The test system of test [2] is Mycobacteroides abscessus. Briefly: Antibacterial activity against non CF patient derived Mycobacterium abscessus subsp. abscessus isolate CIP104536 smooth variant after 3 to 5 days by two fold serial dilution method. Put shortly:
as §1

Test [3] deals with Mycobacteroides abscessus. The experiment in a line: Antibacterial activity against Mycobacterium abscessus CIP_OK4-10 harboring MAB_4508 g925c/A309P mutant after 3 to 5 days by two fold serial dilution method. Summed up: as §1
For test [4], the system named is Mycobacteroides abscessus. Briefly: Antibacterial activity against Mycobacterium abscessus CIP104536 smooth variant expressing tdTomato infected in PMA activated THP-1 macrophages assessed as protection against […] infection after 4 days post treatment by microscopic method. Put shortly: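 THP-1 macrophages, PMA-differentiated, infected with tdTomato-expressing M. abscessus, amikacin-treated and drug-exposed as in the CFU assay; at 96 h, bacteria-containing macrophages counted under fluorescence microscopy (4297 total cells) to give percentage of infected cells.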

Test [5] deals with Mycobacteroides abscessus. Briefly: Antibacterial activity against Mycobacterium abscessus CIP104536 smooth variant infected in PMA activated THP-1 macrophages assessed as reduction in viable colony forming unit at 96 ug/ml measured upto 4 days post treatment by fluorescence microscopic method. Put shortly:
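THP-1 cells in RPMI with 10% FBS, differentiated with 20 ng/mL PMA for 48 h at 37 °C; infected at MOI 1:2 for 2 h under 5% CO2; washed, 200 μg/mL amikacin for 1 h, washed; drug medium renewed daily; lysed in 1% Triton X100 at 0, 48, 96 h and plated for CFU; triplicates, two independent experiments.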

For test [6], the system named is Mycobacteroides abscessus. The experiment in a line: Antibacterial activity against Mycobacterium abscessus CIP104536 smooth variant assessed as reduction in viable colony forming unit at 8 ug/ml after 4 days by time-kill assay. Put shortly: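 Set up as microdilution MIC plates in cation-adjusted Mueller−Hinton broth with smooth CIP 104536; serial dilutions plated after 0, 24, 48, 72 and 96 h of drug exposure; CFU counted after 4 days at 30 °C; mean of triplicate log10 values, representative of three independent experiments.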

Structures are written as SMILES. ≈ marks a conversion by molar mass, not a printed value. Calls of active or inactive are those of the source. The calls are words filed in the database; no cut-off is given here.

A word on the MIC: it is the least concentration at which growth counts as inhibited. Read a low MIC as greater potency.

On to `Cc1ccccc1CN1CCC(O)(c2ccc(Cl)c(C(F)(F)F)c2)CC1`, for which the figures for the MIC in test [1], in test [2] and in test [3] were 8 mg/L (≈ 20.8 µM), 0.125 mg/L (≈ 0.326 µM) and 8 mg/L (≈ 20.8 µM), respectively.
On to `C[C@@H](O)[C@H]1C(=O)N2C(C(=O)O)=C(SCCNC=N)C[C@H]12`, for which the result in test [4], in test [5] and in test [6] was Active.

The values are drawn from ChEMBL document CHEMBL4014347, “Targeting Mycolic Acid Transport by Indole-2-carboxamides for the Treatment of Mycobacterium abscessus Infections” (J Med Chem, 2017).
